Screening data: PubChem, several laboratories
An excerpt weighted towards active compounds, which were near 2% of everything screened.
GPR7 antag: GPR7 receptor antagonists, primary screen, cell-based, fluorescence, single concentration; Neuropeptides B/W receptor type 1 (Homo sapiens), P48145; GPR7-expressing cells, fluorescence antagonist assay; inhibition, % at 4.4 µM; 290,000 compounds, 1.1% hits; AID 1861, 2009; in the data active = inhibition above about 16%, passing the limit was not always enough;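 note: cells stimulated with the agonist NPW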
TRPN1 ag: zebrafish TRPN1 channel agonists, primary screen, cell-based, HEK293, calcium fluorescence | HEK293 zebrafish TRPN1-YFP, Fluo-8 calcium fluorescence; 100% = response to 87 µM carbachol | activation, % at 3 µM | 220,000 compounds, 0.18% hits;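 active = activation above its plate's cutoff, the mean activation of test wells on that plate plus 3 SD, cut at about 19% in these data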
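Material – zebrafish TRPN1-YFP in HEK293 cells · Doses – 3 µM single point · Schedule – dye 1 h 37 °C plus 30 min RT · Signal – Fluo-8 calcium fluorescence, excitation 470-495 nm, emission 515-575 nm · Read-out – % activation versus carbachol response · Control set – carbachol high, DMSO low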
CRFBP-R2 block: antagonists of CRF-BP/CRF-R2 complex, primary screen, cell-based, HEK293, calcium dye fluorescence, uHTS | CRF-induced calcium fluorescence | inhibition, % at 11.8 µM | 350,000 compounds, 0.59% hits;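 active = inhibition of the ligand-induced calcium signal above about 50% at the single tested concentration, limit read from the data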
TRPML3 agonist: human TRPML3 channel agonists, primary screen, cell-based, HEK293 TRPML3-YFP, Fluo-8 calcium fluorescence, 3 µM; activation, % at 3 µM; 220,000 compounds, 0.29% hits; AID 1448, 2008; Mucolipin-3 (Homo sapiens), Q8TDD5; 100% = the carbachol control signal;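 active = activation above its plate's cutoff, the mean activation of the plate's test wells plus 3 SD, cut at about 12% in these data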
Target sequence (Q8TDD5 whole entry, looked up): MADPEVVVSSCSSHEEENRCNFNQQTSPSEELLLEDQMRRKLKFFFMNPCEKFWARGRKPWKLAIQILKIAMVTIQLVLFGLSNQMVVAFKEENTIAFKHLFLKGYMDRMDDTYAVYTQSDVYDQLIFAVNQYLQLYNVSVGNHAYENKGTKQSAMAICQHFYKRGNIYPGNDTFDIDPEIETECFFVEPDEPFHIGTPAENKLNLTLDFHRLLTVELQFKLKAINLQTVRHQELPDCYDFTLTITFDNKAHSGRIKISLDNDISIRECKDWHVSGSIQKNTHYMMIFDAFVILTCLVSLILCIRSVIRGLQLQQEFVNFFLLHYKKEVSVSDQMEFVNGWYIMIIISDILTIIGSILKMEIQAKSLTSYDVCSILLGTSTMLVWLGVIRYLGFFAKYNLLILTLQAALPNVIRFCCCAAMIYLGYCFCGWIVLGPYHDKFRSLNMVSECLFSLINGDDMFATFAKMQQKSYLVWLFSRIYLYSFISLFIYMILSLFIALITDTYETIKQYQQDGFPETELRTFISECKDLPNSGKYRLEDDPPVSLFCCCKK
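Test system: HEK293 cells stably carrying human TRPML3-YFP; Doses: single dose, 3 µM final nominal compound, 0.3% DMSO final; Schedule: dye loading 1 h 37 °C then 30 min ambient, 125 s read; Technique: Fluo-8 calcium fluorescence; Benchmarks: high control carbachol 87 µM, low control DMSO.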
CRFR2-BP ag: agonists of CRF-BP/CRF-R2 complex, primary screen, cell-based, HEK293, calcium dye fluorescence, uHTS; calcium dye fluorescence (FLIPR); percent of saturating CRF peptide response; activation, % at 13.2 µM; 350,000 compounds, 0.46% hits; AID 588473, 2011;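 active = activation of at least 50%, plus an integration ratio under a set limit after plate pattern correction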
TRPN1 counter: zebrafish TRPN1 channel agonists, counter-screen for TRPML3 agonist project, cell-based, HEK293 TRPN1-YFP, Fluo-8 calcium | shares compounds with TRPML3 agonist | Fluo-8 calcium fluorescence; scaled: carbachol wells 100%, DMSO wells 0% | activation, % at 3 µM | 310 compounds, 10% hits | AID 1525, 2009;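 active = mean activation over replicates above a set limit taken from the earlier TRPN1 channel primary screen, cut at about 19% in these data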
TRPML3 confirm: human TRPML3 channel agonists, confirmation, cell-based, HEK293 TRPML3-YFP, Fluo-8 calcium, triplicate; shares compounds with TRPML3 agonist; Fluo-8 calcium fluorescence; 100% set by carbachol, 0% by DMSO; activation, % at 3 µM; 310 compounds, 80% hits;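 active = activation above a set limit derived from the earlier primary screen, cut at about 12% in these data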
Of the large screens only hits and unclear results are named; the others gave an inactive call (follow-up assays come after a bar, where shown).

Cc1cc(C)c(S(=O)(=O)N2CCCCC2)cc1N(C)S(=O)(=O)c1ccc(Cl)cc1	TRPML3 agonist 68 | TRPN1 counter inactive | TRPML3 confirm 69
CCCOc1ccc(C(=O)NNC(=S)NC(=O)c2ccco2)cc1	TRPN1 ag 44, TRPML3 agonist 41, CRFR2-BP ag 137
COc1ccc(N2CCN(C(=O)C(=O)c3cn(CC(=O)N4CCCCCC4)c4ccccc34)CC2)cc1	none (no result: TRPN1 ag, TRPML3 agonist)
COc1cc(/C(C)=C/c2ccccc2)c2c(c1)oc1ccccc12	none (no result: TRPN1 ag, CRFBP-R2 block, TRPML3 agonist, CRFR2-BP ag)
COc1cc(/C=C2\Oc3cc(O)ccc3C2=O)ccc1O	CRFR2-BP ag 71.4 (no result: GPR7 antag, TRPN1 ag, TRPML3 agonist)
COc1ccc(S(=O)(=O)N2CCN(CCC(=O)Nc3ccccc3F)CC2)cc1	none
CCc1nnc(NC(=O)Cc2ccc(S(=O)(=O)N3CCCCC3)cc2)s1	none (no result: GPR7 antag, TRPN1 ag, TRPML3 agonist)
COc1ccc(CNC(=O)c2nnn(Cc3ccc(OC)cc3)c2N)cc1	none
Cc1ccc(S(=O)(=O)N(C)c2ccc(C)c([N+](=O)[O-])c2)cc1	TRPML3 agonist 69.4 | TRPN1 counter inactive | TRPML3 confirm 72.2
CCN(CC)S(=O)(=O)c1ccc(F)c(C(=O)OC2CC(C)OC2=O)c1 (configuration not stated)	none (no result: TRPN1 ag, TRPML3 agonist)
CN(C)c1ccc(/C=N\NC(=S)SCN2C(=O)C3CCC(C)(C2=O)C3(C)C)cc1 (configuration not stated)	TRPML3 agonist 16.4 | TRPN1 counter inactive | TRPML3 confirm inactive
COc1ccc(OC)c(NC(=O)COC(=O)[C@H](Cc2ccccc2)NC(=O)c2ccco2)c1	none (no result: GPR7 antag, TRPN1 ag, TRPML3 agonist)
COC(=O)c1ccc(/C=C(\C#N)c2nc3ccccc3s2)cc1	TRPML3 agonist 14 | TRPN1 counter inactive | TRPML3 confirm inactive
COc1ccc(/C=C2\C(=O)NC(=S)N2C(=O)c2ccc(F)cc2)cc1	TRPML3 agonist 14 | TRPN1 counter inactive | TRPML3 confirm inactive
Cc1cc(S(=O)(=O)NCc2ccccc2)ccc1OCC(=O)NCC1CCCO1 (configuration not stated)	CRFR2-BP ag 241
CCN(CC(=O)NCc1ccc(F)cc1)C(=O)CN1CCN(c2ccc(OC)cc2)CC1	none (no result: TRPN1 ag, TRPML3 agonist)
COc1ccc(CN2CCNC(=O)C2CC(=O)N2CCCN(C(C)=O)CC2)cc1OC (configuration not stated)	none (no result: TRPN1 ag, TRPML3 agonist)
CCOC(=O)NC(=O)COC(=O)c1ccc(O)cc1	none
O=C(Nc1ccc(N2CCOCC2)cc1N1CCOCC1)c1ccccc1	none (no result: GPR7 antag, TRPN1 ag, TRPML3 agonist)
COc1ccc(Cl)cc1C(=O)n1cnc2ccccc21	none (no result: TRPN1 ag, TRPML3 agonist)
O=C(NCc1ccccc1)c1ccc(NC(=O)C2CCCCC2)cc1	none (no result: GPR7 antag, TRPN1 ag, TRPML3 agonist)
O=C(Cc1ccc(Cl)c(Cl)c1)Nc1ccccc1N1CCOCC1	TRPML3 agonist 51.4 | TRPN1 counter inactive | TRPML3 confirm 66.8
O=C(Cn1cnc(S(=O)(=O)N2CCCCC2)c1)N1CCN(c2ccc([N+](=O)[O-])cc2)CC1	none (no result: TRPN1 ag, TRPML3 agonist)
c1ccc(Cc2ccc(OCCCNC3CCCC3)cc2)cc1	none (no result: CRFBP-R2 block, CRFR2-BP ag)
O=C(CN1C(=O)CCS(=O)(=O)c2ccccc21)Nc1ccccc1F	none (no result: TRPN1 ag, TRPML3 agonist)
CCCCn1c(N)c(N(CCOC)C(=O)CN2C(=O)NC3(CC(C)CC(C)(C)C3)C2=O)c(=O)[nH]c1=O (configuration not stated)	none (no result: GPR7 antag, TRPN1 ag, TRPML3 agonist)
Cc1ccc(S(=O)(=O)n2nccc2-c2c(-c3ccc(Cl)cc3)noc2C)cc1	TRPML3 agonist 82 | TRPN1 counter inactive | TRPML3 confirm 106
